According to ChEMBL document CHEMBL1123799, “Cardiotonic agents. 1. Novel 8-aryl-substituted imidazo[1,2-a]- and -[1,5-a]pyridines and imidazo[1,5-a]pyridinones as potential positive inotropic agents” (J Med Chem, 1987):

Columns and labels:
[1] = organism: Canis familiaris; assay: Electrophysiological activity as concentration causing 20 % increase in the functional refractory period of canine ventricular muscle.; design: species or system Canis lupus familiaris, Muscle tissue
Method in brief: (§1)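 Right-ventricle papillary muscle strips (5-6 mm × 1-2 mm) in a 3.5-mL bath, superfused with oxygenated saline at 36 ± 0.5 °C. Diastolic threshold set with 2 ms bipolar stimuli at 4000 ms cycle length. Paced at 4× threshold for 60 min. FRP found at 1000 ms cycle length with a premature S2 after every tenth S1 at shortening intervals. Various concentrations superfused, one compound per strip.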

[2] = organism: Felis catus; assay: Inotropic activity as dose required to cause 20% positive or negative change in contractile force of papillary muscle from cat; assay type: functional, Muscle tissue
Method in brief: (§2)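 Papillary muscle (<1 mm diameter, ≥3 mm long) held isometric at 35 °C in bicarbonate saline (pH 7.3-7.5, 95% O2/5% CO2). Muscles under 500 mg/mm² force discarded. Compounds in water added to the bath at 1:1000, with a 15-min wash between doses. Norepinephrine 10 μM added last as internal standard. Force normalized to cross-sectional area (weight/length). Mean of ≥3 determinations.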

[3] = Ability to inhibit canine cardiac cAMP phosphodiesterase III
Method in brief: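 Crude enzyme from dog cardiac muscle homogenate, taken by differential centrifugation between 700g and 165000g. Assay at 37 °C with 10^-6 M cAMP plus [3H]cAMP (10^5 cpm/mL), 40 mM Tris pH 8.0, 10 mM MgCl2, 2.5 mM mercaptoethanol, 0.05 mg/mL BSA and 0.1 mg/mL enzyme. AMP and cAMP separated by PEI-cellulose ion-exchange TLC and counted by scintillation. Triplicate, up to 100 μM.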

[4] = organism: Mustela putorius furo; assay: Inotropic activity as dose required to cause 20% positive or negative change in contractile force of papillary muscle from ferret; assay type: functional, Muscle tissue; method in brief: as §2
[5] = organism: Mustela putorius furo; assay: Inotropic activity as dose required to cause 20% positive or negative change in contractile force of papillary muscle from ferret
[6] = organism: Canis familiaris; assay: Electrophysiological activity as concentration of the drug causing 20 % increase in the functional refractory period of canine ventricular muscle.; design: species or system Canis lupus familiaris, Muscle tissue; method in brief: as §1

| SMILES | FRP C20 [1] [µM] | CF C20 [2] [µM] | also measured |
| --- | --- | --- | --- |
| Cc1ncc2n1CCC=C2c1ccc(NS(C)(=O)=O)cc1 | 10 | 2 | – |
| CS(=O)(=O)Nc1ccc(-c2cccn3ccnc23)cc1 | 50 | 10 | IC50 [3]: > 1000 µM |
| c1cc(-c2ccc(-n3ccnc3)cc2)c2nccn2c1 | – | 30 | IC50 [3]: 220 µM |
| CCCCNC(=O)NC1CCN(c2ncnc3cc(OC)c(OC)cc23)CC1 [BUQUINERAN] | – | – | CF C20 [4]: 7 µM |
| C1=C(c2ccc(-n3ccnc3)cc2)c2nccn2CC1 | 100 | 29 | IC50 [3]: 550 µM |
| COC(=O)c1nc(O)n2cccc(-c3ccc(-n4ccnc4C)cc3)c12 | – | 30 | – |
| Cc1ncc2n1CCC=C2c1ccc(O)cc1 | 100 | 30 | – |
| Cc1ncc2n1CCCC2c1ccc(NS(C)(=O)=O)cc1 (configuration not stated) | 80 | – | CF C20 [4]: 0.8 µM |
| Cc1nccn1-c1ccc(-c2cccn3c(C)ncc23)cc1 | 80 | 13 | IC50 [3]: 65 µM |
| Nc1ccc(-c2cccn3ccnc23)cc1 | – | 15 | – |
| CCOC(=O)c1nc(O)n2cccc(-c3ccccc3)c12 | – | – | CF C20 [5]: -10 µM |
| Cc1ncc2c(-c3ccccc3)cccn12 | – | – | CF C20 [4]: -20 µM |
| CSc1ccc(C(=O)c2[nH]c(=O)[nH]c2C)cc1 [ENOXIMONE] | – | 3 | – |
| Cc1nccn1-c1ccc(-c2cccn3c(C)nc(Br)c23)cc1 | – | 1 | IC50 [3]: 30 µM; FRP C20 [6]: 17 µM |
| Cc1ncc2n1CCC=C2c1ccc(-n2ccnc2)cc1 | 14 | 9 | – |
| c1ccc(-c2cccn3ccnc23)cc1 | 10 | 1 | – |
| CC(=O)Nc1ccc(C2=CCCn3c2cnc3C)cc1 | 40 | 10 | – |
| Cc1ncc2n1CCC=C2c1ccccc1 | – | 10 | – |
| CCOc1ccc(-c2cccn3c(C)ncc23)cc1 | – | -100 | – |
| COC(=O)c1nc(O)n2cccc(-c3ccc(C)cc3)c12 | – | -40 | – |
| C1=C(c2ccccc2)c2nccn2CC1 | – | -15 | – |
| Cc1nccn1-c1ccc(C2=CCCn3c2cnc3C)cc1 | 5 | 5 | IC50 [3]: 150 µM |
| CCOc1ccc(C2=CCCn3c2cnc3C)cc1 | 30 | 20 | – |
| Oc1ccc(-c2cccn3ccnc23)cc1 | -18 | 15 | – |
| Cc1ccc(-c2cccn3c(O)ncc23)cc1 | – | 6 | – |
| Nc1ccc(C2=CCCn3ccnc32)cc1 | – | -5 | – |
| CCc1nccn1-c1ccc(C2=CCCn3c2cnc3CC)cc1 | 9 | 0.8 | – |
